Columns and labels:
Klebsiella pneumoniae = assay: Antimicrobial activity against Klebsiella pneumoniae KB214 ATCC 10031 assessed as zone of inhibition at 1 ug/disc measured after 24 to 48 hrs by paper disc method; format: functional; settings: read-out: IZ
Outline: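 Paper disc diffusion with 6 mm sterile filter discs, each loaded with 10 μL of compound solution and placed on nutrient agar (0.5% peptone, 0.5% meat extract, 0.8% agar, pH 7.0). Plates seeded with 0.5% inoculum and incubated at 37 °C for 24 h. Inhibition zone diameters measured after incubation.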

Proteus vulgaris = assay: Antimicrobial activity against Proteus vulgaris KB127 NBRC 3167 assessed as zone of inhibition at 1 ug/disc measured after 24 to 48 hrs by paper disc method; format: functional; settings: read-out: IZ
Outline: (§1)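 Bacteria on nutrient agar (0.5% peptone, 0.5% meat extract, 0.8% agar, pH 7.0), 37 °C, 24 h. Inoculum 0.5% for B. subtilis, E. coli, K. pneumoniae, P. vulgaris; 0.2% for K. rhizophila. 6 mm discs carrying 10 μL compound solution. Zone of inhibition measured.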

Bacillus spizizenii = assay: Antimicrobial activity against Bacillus subtilis KB211 ATCC 6633 assessed as zone of inhibition at 1 ug/disc measured after 24 to 48 hrs by paper disc method; format: functional; settings: ATCC 6633 KB211, read-out: IZ; outline: as §1
Pseudomonas aeruginosa = assay: Antimicrobial activity against Pseudomonas aeruginosa KB359 NBRC 12582 assessed as zone of inhibition at 1 ug/disc measured after 24 to 48 hrs by paper disc method; format: functional; settings: read-out: IZ
Outline: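 Pseudomonas aeruginosa NBRC 12582 on nutrient agar (0.5% peptone, 0.5% meat extract, 0.8% agar, pH 7.0), 1.0% inoculation, 37 °C, 24 h. Discs (6 mm) impregnated with 10 μL compound solution placed on plate. Inhibition zones measured.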

Staphylococcus aureus = assay: Antimicrobial activity against Staphylococcus aureus KB210 ATCC 6538p assessed as zone of inhibition at 1 ug/disc measured after 24 to 48 hrs by paper disc method; format: functional; settings: read-out: IZ
Outline: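 Nutrient agar (0.5% peptone, 0.5% meat extract, 0.8% agar, pH 7.0) inoculated at 0.2% with S. aureus ATCC 6538p. 6 mm filter discs impregnated with 10 μL compound solution were applied. Plates were incubated at 37 °C for 24 h and inhibition zones were measured.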

Xanthomonas campestris = assay: Antimicrobial activity against Xanthomonas campestris pv. oryzae KB88 assessed as zone of inhibition at 1 ug/disc measured after 24 to 48 hrs by paper disc method; format: functional; settings: read-out: IZ
Outline: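 Paper disc diffusion with 6 mm sterile filter discs, each loaded with 10 μL of compound solution and placed on nutrient agar (0.5% peptone, 0.5% meat extract, 0.8% agar, pH 7.0). Plates seeded with 1.0% inoculum and incubated at 27 °C for 24 h. Inhibition zone diameters measured after incubation.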

Kocuria rhizophila = assay: Antimicrobial activity against Kocuria rhizophila KB212 ATCC 9341 assessed as zone of inhibition at 1 ug/disc measured after 24 to 48 hrs by paper disc method; format: functional, Kocuria rhizophila DC2201; settings: read-out: IZ; outline: as §1
[1] = system: Mycolicibacterium smegmatis; assay: Antimicrobial activity against Mycobacterium smegmatis KB42 assessed as zone of inhibition at 1 ug/disc measured after 24 to 48 hrs by paper disc method; format: functional; settings: read-out: IZ
Escherichia coli = assay: Antimicrobial activity against Escherichia coli KB213 NIHJ assessed as zone of inhibition at 1 ug/disc measured after 24 to 48 hrs by paper disc method; format: functional; settings: read-out: IZ; outline: as §1
Candida albicans = assay: Antimicrobial activity against Candida albicans KF1 ATCC 64548 assessed as zone of inhibition at 10 ug/disc measured after 24 to 48 hrs by paper disc method; format: functional; settings: read-out: IZ
Aspergillus niger = assay: Antimicrobial activity against Aspergillus niger KF103 ATCC 6275 assessed as zone of inhibition at 10 ug/disc measured after 24 to 48 hrs by paper disc method; format: functional; settings: read-out: IZ
Saccharomyces cerevisiae [2] = assay: Antimicrobial activity against Saccharomyces cerevisiae harboring 12genedelta0HSR-iERG6 mutant assessed as zone of inhibition at 10 ug/disc measured after 24 to 48 hrs by paper disc method; format: functional; settings: read-out: IZ
Outline: (§2)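 Paper disc diffusion with 6 mm sterile filter discs, each loaded with 10 μL of compound solution and placed on agar plates. Plates incubated at 27 or 37 °C for 24−48 h, then inhibition zones measured.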

Mucor racemosus = assay: Antimicrobial activity against Mucor racemosus KF223 assessed as zone of inhibition at 10 ug/disc measured after 24 to 48 hrs by paper disc method; format: functional; settings: read-out: IZ
Saccharomyces cerevisiae [3] = assay: Antimicrobial activity against Saccharomyces cerevisiae BY25929 harboring yrr2/yrs1/pdr1/pdr3 deletion mutant assessed as zone of inhibition at 10 ug/disc measured after 24 to 48 hrs by paper disc method; format: functional; settings: read-out: IZ; outline: as §2
Saccharomyces cerevisiae [4] = assay: Antimicrobial activity against Saccharomyces cerevisiae BY4741 assessed as zone of inhibition at 10 ug/disc measured after 24 to 48 hrs by paper disc method; format: functional; settings: read-out: IZ
Outline: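 S. cerevisiae BY4741 spread on YPD agar (1% yeast extract, 2% peptone, 2% glucose, 1.5% agar) at 1% inoculation. Sterile 6 mm filter discs loaded with 10 μL compound solution were placed on the plates. Plates were incubated at 27 °C for 48 h, then inhibition zones were measured.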

Saccharomyces cerevisiae [5] = assay: Antimicrobial activity against Saccharomyces cerevisiae KF237 ATCC 9763 assessed as zone of inhibition at 10 ug/disc measured after 24 to 48 hrs by paper disc method; format: functional; settings: read-out: IZ
Acholeplasma laidlawii = assay: Antimicrobial activity against Acholeplasma laidlawii KB174 PG8 assessed as zone of inhibition at 1 ug/disc measured after 24 to 48 hrs by paper disc method; format: functional; settings: read-out: IZ

C[C@@H](O)[C@H]1C(=O)N2C(C(=O)O)=C(S[C@@H]3CN[C@H](C(=O)N(C)C)C3)[C@H](C)[C@H]12
zone of inhibition at 1 µg/disc (Klebsiella pneumoniae): 27 mm | zone of inhibition at 1 µg/disc (Proteus vulgaris): 37.8 mm | zone of inhibition at 1 µg/disc (Bacillus spizizenii): 24.1 mm | zone of inhibition at 1 µg/disc (Pseudomonas aeruginosa): 47.3 mm | zone of inhibition at 1 µg/disc (Staphylococcus aureus): 35.2 mm | zone of inhibition at 1 µg/disc (Xanthomonas campestris): 31.6 mm | zone of inhibition at 1 µg/disc (Kocuria rhizophila): 38 mm | zone of inhibition at 1 µg/disc [1]: 9.5 mm | zone of inhibition at 1 µg/disc (Escherichia coli): 31 mm

C[C@@H]1[C@H](O)[C@@H](C)/C=C/C=C/C=C/C=C/C=C/C=C/C=C/[C@H](O[C@@H]2O[C@H](C)[C@@H](O)[C@H](N)[C@@H]2O)C[C@@H]2O[C@](O)(C[C@@H](O)C[C@@H](O)[C@H](O)CC[C@@H](O)C[C@@H](O)CC(=O)O[C@H]1C)C[C@H](O)[C@H]2C(=O)O [AMPHOTERICIN B]
zone of inhibition at 10 µg/disc (Candida albicans): 13 mm | zone of inhibition at 10 µg/disc (Aspergillus niger): 16.1 mm | zone of inhibition at 10 µg/disc (Saccharomyces cerevisiae [2]): 9.8 mm | zone of inhibition at 10 µg/disc (Mucor racemosus): 15.1 mm | zone of inhibition at 10 µg/disc (Saccharomyces cerevisiae [3]): 11.7 mm | zone of inhibition at 10 µg/disc (Saccharomyces cerevisiae [4]): 8.2 mm | zone of inhibition at 10 µg/disc (Saccharomyces cerevisiae [5]): 14.5 mm

CC[C@H]1OC(=O)[C@H](C)[C@@H](O[C@H]2C[C@@](C)(OC)[C@@H](O)[C@H](C)O2)[C@H](C)[C@@H](O[C@@H]2O[C@H](C)C[C@H](N(C)C)[C@H]2O)[C@](C)(O)C[C@@H](C)C(=O)[C@H](C)[C@@H](O)[C@]1(C)O [ERYTHROMYCIN]
zone of inhibition at 1 µg/disc (Acholeplasma laidlawii): 28 mm

Reference: ChEMBL document CHEMBL4145644 (J Nat Prod, 2018)
